Data reported in ChEMBL document CHEMBL4330057, “Second generation of diazachrysenes: Protection of Ebola virus infected mice and mechanism of action” (Eur J Med Chem, 2019).
pIC50: −log10 of the molar value. The source made the active and inactive calls. The rule behind the calls is not given here.

Assays:
[1] = Drug uptake in C57Bl/6 mouse serum at 10 mg/kg/day, ip qd for 7 days measured on day 7 at 5 to 240 mins post dose by UHPLC/MS analysis; assay type: ADME, organism-based; conditions: in vivo, read-out: Drug uptake
[2] = test system: HeLa; test: Induction of lysosomotropism in human HeLa cells infected with Ebolavirus assessed as dense clustering in perinuclear region at 2 uM for 2 hrs by acridine orange staining based assay; assay type: functional, cell-based
In short: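 HeLa cells pretreated 2 h, then acridine orange for 30 min, washed and imaged. Total intensity and average area of acridine orange fluorescence quantified by high-content imaging. Mean ± SD of 8 wells, about 3000 cells each, three independent experiments.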

[3] = Toxicity in 6 hrs post fertilized zebrafish embryo assessed as teratogenic effect by measuring effect on blood circulation up to 50 uM up to 120 hrs post fertilization by inverted microscopic method; parameters: species or system Danio rerio; conditions: in vivo
[4] = Cytotoxicity against human HeLa cells after 2 hrs by high content imaging analysis; assay type: cell-based
[5] = Toxicity in 6 hrs post fertilized zebrafish embryo assessed as lethal effect on somite formation up to 50 uM up to 120 hrs post fertilization by inverted microscopic method; parameters: species or system Danio rerio; conditions: in vivo
[6] = Binding affinity to AGP (unknown origin) at compound to protein molar ratio of 1:20 after 10 mins by fluorescence spectral analysis; assay type: ADME; conditions: human, isolated protein
In short: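 Protein fluorescence spectra recorded while compound was added in increasing amounts. Stern-Volmer binding constant (KSV) derived from the fluorescence change.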

[7] = test system: HeLa; test: Induction of lysosomotropism in human HeLa cells infected with Ebolavirus assessed as increase in fluorescence intensity of acid compartments at 2 uM for 1 hr by Lysosensor DND189 staining based assay; assay type: functional, cell-based
In short: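 HeLa cells were pretreated 1 h with compound (Bafilomycin A1 at 0.01 μM as acidification control), then stained with LysoSensor DND 189 for 10 min and washed. Live imaging at Ex/Em 443/505 nm. Fluorescence intensity per area was quantified by image analysis. Eight wells per point, about 3000 cells/well, mean ± SD, three independent experiments.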

[8] = test system: Ebolavirus; test: Antiviral activity against Ebolavirus infected in mouse assessed as protection against viral infection at 10 mg/kg/day relative to control; assay type: functional
[9] = Myelotoxicity in 6 hrs post fertilized transgenic mpx:GFP zebrafish embryo assessed as reduction in neutrophil occurrence up to 20 uM measured at 72 hrs hrs post fertilization by fluorescence assay; parameters: species or system Danio rerio
In short: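 Tg(mpx:GFP) zebrafish embryos with GFP-labelled neutrophils were treated with compound. At 72 hpf, neutrophil fluorescence of the whole embryo and neutrophil occurrence were assessed.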

[10] = Toxicity in 6 hrs post fertilized zebrafish embryo assessed as teratogenic effect by measuring growth retardation up to 50 uM up to 120 hrs post fertilization by inverted microscopic method; parameters: species or system Danio rerio; conditions: in vivo
[11] = test system: Ebolavirus; test: Antiviral activity against Ebolavirus H. sapiens-wt/1995/Kikwit-9510621 infected in human HeLa cells assessed as inhibition of viral infection at 2 uM pretreated for 2 hrs followed by viral infection and measured after 24 hrs by EboV GP immunostaining based high content imaging analysis; assay type: functional, organism-based
[12] = test system: HeLa; test: Inhibition of lysosome fusion with autophagosome in human HeLa cells harboring GFP-LC3 assessed as increase in GFP-LC3-2 clustering at 2 uM after 4 hrs; assay type: functional, cell-based
In short: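 HeLa cells stably expressing GFP-LC3 were treated with compound for 4 h, then imaged. Total GFP clusters per cell were counted. Eight-well replicates, about 500 cells/well, mean ± SD, three independent experiments.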

[13] = Cytotoxicity against HFF after 2 hrs by high content imaging analysis; assay type: cell-based; conditions: human, HFF cells
[14] = Toxicity in 6 hrs post fertilized zebrafish embryo assessed as teratogenic effect by measuring liver morphology and color up to 50 uM up to 120 hrs post fertilization by inverted microscopic method; assay type: tissue-based, Danio rerio; conditions: in vivo
[15] = Toxicity in 6 hrs post fertilized zebrafish embryo assessed as teratogenic effect by measuring effect on heart beat frequency up to 50 uM up to 120 hrs post fertilization by inverted microscopic method; parameters: species or system Danio rerio; conditions: in vivo
[16] = Clearance in human liver microsomes after 1 hr; assay type: ADME, Microsome; conditions: read-out: CLH
In short: (§1)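 Substrate depletion with mouse or human liver microsomes, 1 h at 37 °C. Clearance (μL/min/mg) and half-life derived.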

[17] = Apparent permeability from basolateral to apical side in MDCK cells; assay type: ADME, cell-based, Canis lupus familiaris; conditions: dog
In short: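 Apparent permeability measured in MDCK cell monolayers, apical→basolateral and basolateral→apical directions, three biological replicates.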

[18] = test system: Zaire ebolavirus; test: Antiviral activity against VSV pseudotyped Ebolavirus Mayinga expressing GFP infected in human HeLa cells assessed as inhibition of viral infection at 2 uM pre-incubated for 2 hrs followed by viral infection and measured after 8 hrs by cell mask deep red staining based assay; assay type: functional, organism-based; conditions: 1976
In short: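 HeLa cells pretreated 2 h with compound, then infected with rVSV-EBOV-GP-GFP (8 h) or VSV-GFP (6 h), and stained with Cell Mask Deep Red. Relative inhibition = 1 minus (% GFP-expressing cells normalised to mock). Mean ± SD of three replicates, representative of three independent experiments.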

[19] = Stability in plasma (unknown origin) after 1 hr at 37 degC; assay type: ADME, cell-free; conditions: read-out: Stability
In short: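 Compound was incubated in plasma for 1 h at 37 °C, and the percent remaining was reported.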

[20] = Solubility of the compound in pH 7.4 buffer by laser nephelometric method; assay type: physicochemical
In short: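 Solubility at pH 7.4 was measured by laser nephelometry (light scattering), in triplicate.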

[21] = target: Cytochrome P450 2D6 (Homo sapiens, UniProt P10635); test: Inhibition of CYP2D6 (unknown origin) using 3-(2-(N, N-Diethyl-N-methylamino)ethyl)-7-Methoxy-4-Methylcoumarin as substrate; assay type: ADME; conditions: read-out: INH
In short: (§2)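 CYP IC50 was taken from the net fluorescent signal after incubation at 37 °C for a set time with active cytochrome P450 enzyme and a fluorescent probe substrate.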

[22] = target: T1, Cytochrome P450 3A4 (Homo sapiens, UniProt P08684); test: Inhibition of CYP3A4 (unknown origin) using 7-benzyloxy-4-trifluoromethylcoumarin as substrate; assay type: ADME; in short: as §2
[23] = Hepatotoxicity in 6 hrs post fertilized transgenic l-fabp:EGFP zebrafish embryo assessed as change in liver area index up to 30 uM up to 120 hrs post fertilization by fluorescence assay; assay type: toxicity, Danio rerio; conditions: in vivo
In short: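 Tg(l-fabp:EGFP) zebrafish embryos exposed from 6 hpf. At 120 hpf, liver area index (liver area/lateral body area) and liver fluorescence assessed by in vivo imaging.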

[24] = Drug metabolism in C57Bl/6 mouse assessed as bis-oxygenation metabolite formation at 20 mg/kg/day, ip qd for 7 days measured at 24 hrs post last dose by UHPLC/MS analysis; assay type: ADME, organism-based; conditions: in vivo
In short: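 Serum from two mice dosed 20 mg/kg/day i.p. taken 24 h after the last dose. Compound quantified by UHPLC/MS and screened for M+2, M+16, M-2 and M+32 products or combinations.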

[25] = target: Cytochrome P450 2C19 (Homo sapiens, UniProt P33261); test: Inhibition of CYP2C19 (unknown origin) using CEC as substrate; assay type: ADME; in short: as §2
[26] = Clearance in mouse liver microsomes after 1 hr; assay type: ADME, Microsome; conditions: read-out: CLH; in short: as §1
[27] = target: T1, Cytochrome P450 3A4; test: Inhibition of CYP3A4 (unknown origin) using 7-benzyloxyquinoline as substrate; assay type: ADME; in short: as §2
[28] = Solubility of the compound in deionized water; assay type: physicochemical
[29] = target: T1, Cytochrome P450 3A4; test: Inhibition of CYP3A4 (unknown origin) using dibenzylfluorescein as substrate; assay type: ADME; in short: as §2
[30] = Toxicity in Balb/c mouse infected with Ebolavirus Mayinga assessed as weight loss at 1 to 10 mg/kg, ip administered 2 hrs prior to viral infection daily for 6 days and measured for 14 days; assay type: organism-based; conditions: in vivo, 336 h

T1 sequence (P08684 whole entry): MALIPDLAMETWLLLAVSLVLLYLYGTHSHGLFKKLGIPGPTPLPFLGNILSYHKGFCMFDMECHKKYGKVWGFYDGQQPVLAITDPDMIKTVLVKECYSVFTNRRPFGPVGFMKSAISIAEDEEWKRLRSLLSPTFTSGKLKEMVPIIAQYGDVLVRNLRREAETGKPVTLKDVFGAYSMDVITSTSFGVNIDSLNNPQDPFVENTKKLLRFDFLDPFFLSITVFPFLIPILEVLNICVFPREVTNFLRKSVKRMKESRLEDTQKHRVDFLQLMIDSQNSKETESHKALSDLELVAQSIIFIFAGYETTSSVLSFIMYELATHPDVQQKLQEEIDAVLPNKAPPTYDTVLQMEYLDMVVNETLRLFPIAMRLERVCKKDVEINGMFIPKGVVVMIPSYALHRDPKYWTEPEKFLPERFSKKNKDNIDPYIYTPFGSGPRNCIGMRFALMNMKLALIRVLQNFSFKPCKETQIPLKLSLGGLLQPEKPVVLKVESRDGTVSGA
Chain of Cytochrome P450 2D6 (P10635 whole entry): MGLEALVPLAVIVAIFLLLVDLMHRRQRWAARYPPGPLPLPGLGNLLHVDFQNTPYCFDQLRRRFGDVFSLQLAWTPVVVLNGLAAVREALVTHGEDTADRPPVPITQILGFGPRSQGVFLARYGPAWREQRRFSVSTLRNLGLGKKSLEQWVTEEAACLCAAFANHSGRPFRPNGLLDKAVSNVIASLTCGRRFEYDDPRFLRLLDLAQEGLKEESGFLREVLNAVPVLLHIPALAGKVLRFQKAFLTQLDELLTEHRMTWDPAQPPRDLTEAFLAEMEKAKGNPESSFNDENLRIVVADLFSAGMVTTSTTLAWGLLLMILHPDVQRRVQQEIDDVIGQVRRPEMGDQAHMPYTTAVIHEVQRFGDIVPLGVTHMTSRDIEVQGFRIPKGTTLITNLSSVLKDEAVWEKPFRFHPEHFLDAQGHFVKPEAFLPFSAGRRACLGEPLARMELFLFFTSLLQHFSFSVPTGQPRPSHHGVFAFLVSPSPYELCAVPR
Chain of Cytochrome P450 2C19 (P33261 whole entry): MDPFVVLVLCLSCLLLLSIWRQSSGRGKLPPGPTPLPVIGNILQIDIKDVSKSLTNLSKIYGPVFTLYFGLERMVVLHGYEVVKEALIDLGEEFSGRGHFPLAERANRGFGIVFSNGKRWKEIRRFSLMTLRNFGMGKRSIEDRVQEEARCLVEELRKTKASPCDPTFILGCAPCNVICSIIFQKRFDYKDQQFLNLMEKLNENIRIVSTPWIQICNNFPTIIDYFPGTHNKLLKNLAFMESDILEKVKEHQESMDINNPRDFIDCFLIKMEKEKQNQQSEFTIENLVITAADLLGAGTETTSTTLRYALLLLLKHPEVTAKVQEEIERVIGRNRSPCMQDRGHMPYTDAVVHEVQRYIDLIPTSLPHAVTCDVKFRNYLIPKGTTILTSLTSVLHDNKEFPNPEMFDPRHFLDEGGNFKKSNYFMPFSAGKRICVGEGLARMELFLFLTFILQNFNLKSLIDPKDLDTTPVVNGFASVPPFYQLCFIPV

Question: With `Cl.Cl.Cl.Cl.c1cc(NCCN2CCOCC2)c2ccc3c(ccc4c(NCCN5CCOCC5)ccnc43)c2n1` as the molecule, how does the concentration [1] read?
Answer: Its concentration is 460 to 650 nM.

Question: What about the Activity [2] of the same molecule?
Answer: The Activity was “Active”.

Question: And the Activity [3]?
Answer: The Activity was “Non-Toxic”.

Question: And the CC50 at 2 h [4]?
Answer: The CC50 at 2 h was > 20 µM.

Question: What about the Activity [5] of the same molecule?
Answer: The Activity was “Non-Toxic”.

Question: And the KSV [6]?
Answer: The KSV was 8.12 ×10⁴ /M.

Question: And the Activity [7]?
Answer: The Activity was “Active”.

Question: What about the Activity [8] of the same molecule?
Answer: The Activity was 90%.

Question: What about the Activity [9] of the same molecule?
Answer: Its Activity is “Non-Toxic”.

Question: What about the Activity [10] of the same molecule?
Answer: The Activity was “Non-Toxic”.

Question: What about the Activity [11] of the same molecule?
Answer: Its Activity is “Active”.

Question: And the inhibition [12]?
Answer: Its inhibition is “Active”.

Question: And the CC50 at 2 h [13]?
Answer: The CC50 at 2 h was > 20 µM.

Question: And the Activity [14]?
Answer: Its Activity is “Non-Toxic”.

Question: And the Activity [15]?
Answer: Its Activity is “Non-Toxic”.

Question: For `Cl.Cl.Cl.Cl.c1cc(NCCCCN2CCOCC2)c2ccc3c(ccc4c(NCCN5CCOCC5)ccnc43)c2n1`, which microsomal CLint [16] is on record?
Answer: Its microsomal CLint is 32.9 µL/min/mg.

Question: And the Papp B→A [17]?
Answer: Its Papp B→A is 43.2 to 67.3 ×10⁻⁶ cm/s.

Question: And the Activity [18]?
Answer: The Activity was “Active”.

Question: And the Activity [2]?
Answer: Its Activity is “Active”.

Question: And the remaining at 1 h [19]?
Answer: The remaining at 1 h was 60%.

Question: And the Activity [3]?
Answer: Its Activity is “Non-Toxic”.

Question: What about the solubility kinetic [20] of the same molecule?
Answer: Its solubility kinetic is > 0.05 mg/mL.

Question: And the CC50 at 2 h [4]?
Answer: Its CC50 at 2 h is 8 µM.

Question: And the pIC50 [21]?
Answer: Its pIC50 is < 5.00.

Question: And the Activity [5]?
Answer: Its Activity is “Non-Toxic”.

Question: What about the KSV [6] of the same molecule?
Answer: Its KSV is 6.12 ×10⁴ /M.

Question: And the INH [22]?
Answer: The INH was > 10 µM.

Question: And the Activity [7]?
Answer: Its Activity is “Active”.

Question: What about the Activity [23] of the same molecule?
Answer: Its Activity is “Non-Toxic”.

Question: What about the Drug metabolism [24] of the same molecule?
Answer: Its Drug metabolism is “Metabolite_Notdetected”.

Question: What about the INH [25] of the same molecule?
Answer: The INH was > 10 µM.

Question: And the microsomal CLint [26]?
Answer: The microsomal CLint was 22.3 µL/min/mg.

Question: What about the Activity [10] of the same molecule?
Answer: Its Activity is “Non-Toxic”.

Question: What about the INH [27] of the same molecule?
Answer: The INH was > 10 µM.

Question: And the Activity [11]?
Answer: The Activity was “Active”.

Question: What about the inhibition [12] of the same molecule?
Answer: The inhibition was “Active”.

Question: What about the CC50 at 2 h [13] of the same molecule?
Answer: Its CC50 at 2 h is 2.4 µM.

Question: And the Activity [14]?
Answer: The Activity was “Non-Toxic”.

Question: What about the Activity [15] of the same molecule?
Answer: Its Activity is “Non-Toxic”.

Question: And the solubility [28]?
Answer: The solubility was ≥ 25 mg/mL.

Question: What about the INH [29] of the same molecule?
Answer: Its INH is > 10 µM.

Question: And the Activity [30]?
Answer: The Activity was “Non-Toxic”.
